Experimental data published in ChEMBL document CHEMBL4680093 (J Med Chem, 2016).

What was measured:
[1] = target: T1, Mineralocorticoid receptor (Homo sapiens, UniProt P08235); test: Agonist activity at mineralocorticoid receptor (unknown origin)
T1 sequence (P08235 whole entry): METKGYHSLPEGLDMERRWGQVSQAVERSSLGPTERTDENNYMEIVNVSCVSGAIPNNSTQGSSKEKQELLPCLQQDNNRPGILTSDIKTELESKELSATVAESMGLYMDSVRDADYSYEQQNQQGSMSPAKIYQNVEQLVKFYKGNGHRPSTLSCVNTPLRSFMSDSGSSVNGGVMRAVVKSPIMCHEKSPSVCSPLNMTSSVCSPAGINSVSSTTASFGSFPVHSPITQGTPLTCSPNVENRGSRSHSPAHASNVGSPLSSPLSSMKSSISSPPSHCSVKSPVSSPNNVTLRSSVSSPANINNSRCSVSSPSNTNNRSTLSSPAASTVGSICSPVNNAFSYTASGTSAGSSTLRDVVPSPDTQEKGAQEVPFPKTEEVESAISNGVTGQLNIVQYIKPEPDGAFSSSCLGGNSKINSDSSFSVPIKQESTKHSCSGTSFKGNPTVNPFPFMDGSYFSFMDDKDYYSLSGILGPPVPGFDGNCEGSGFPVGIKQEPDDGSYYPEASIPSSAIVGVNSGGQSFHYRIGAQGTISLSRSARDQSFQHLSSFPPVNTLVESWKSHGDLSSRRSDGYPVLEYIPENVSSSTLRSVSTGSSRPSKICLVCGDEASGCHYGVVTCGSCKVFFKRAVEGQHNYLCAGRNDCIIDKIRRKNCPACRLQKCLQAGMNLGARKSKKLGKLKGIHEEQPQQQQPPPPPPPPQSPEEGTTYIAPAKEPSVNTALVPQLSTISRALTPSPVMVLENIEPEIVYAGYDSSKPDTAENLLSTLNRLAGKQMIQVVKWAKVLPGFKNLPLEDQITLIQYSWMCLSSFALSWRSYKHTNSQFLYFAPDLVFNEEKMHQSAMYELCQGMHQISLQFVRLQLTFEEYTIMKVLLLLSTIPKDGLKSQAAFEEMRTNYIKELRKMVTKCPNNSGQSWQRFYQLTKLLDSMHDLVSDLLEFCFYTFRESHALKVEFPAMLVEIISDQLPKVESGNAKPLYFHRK

[2] = Inhibition of PDE3 (unknown origin); parameters: species or system Homo sapiens
[3] = tested on: Mus musculus; test: In-vivo inhibition of 11beta-HSD1 activity in C57BL/6 mouse liver assessed as reduction in cortisone to-cortisol conversion at 3 to 30 mg/kg, po measured after 2 to 6 hrs by ELISA; type: functional, organism-based; details: dose 3-30 mg/kg, time 2-6 hrs
Outline: (§1)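 Male C57BL/6 mice dosed orally once at 3, 10 or 30 mg/kg in sterile water containing 0.5% methylcellulose and 1% Tween80, then sacrificed at 2 or 6 h. Liver and epididymal fat pads incubated ex vivo in culture medium containing cortisone. Cortisol formed was measured by ELISA and reported as % inhibition versus vehicle.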

[4] = tested on: Mus musculus; test: Improvement in lipid profile in C57BL/6-Lep^ob (ob/ob) mouse assessed as triglyceride level at 20 mg/kg, po dosed once daily for 25 days (reference value: 90.9 +/- 5.5 mg/dl); type: functional; details: time 25 day
[5] = Tmax in rat at 5 mg/kg, po; type: ADME, organism-based; details: in vivo
Outline: (§2)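 Single-dose PK study. The iv dose was given in 10% hydroxypropyl-β-cyclodextrin and the oral dose in 0.5% methylcellulose/1% Tween80. Mouse and rat received 1 mg/kg iv and 5 mg/kg po. Dog received 0.5 mg/kg iv and 4 mg/kg po. CL, Vss, t1/2, AUC, Cmax, tmax and F were derived.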

[6] = tested on: Mus musculus; test: In-vivo inhibition of 11beta-HSD1 activity in C57BL/6 mouse epididymal fat assessed as reduction in cortisone to-cortisol conversion at 3 to 30 mg/kg, po measured after 2 to 6 hrs by ELISA; type: functional, organism-based; details: Epididymal fat pad, dose 3-30 mg/kg, time 2-6 hrs; outline: as §1
[7] = Half life in rat at 1 mg/kg, iv; type: ADME, organism-based; details: in vivo
[8] = Toxicity in female mouse during 4-week repeated once daily oral-dose toxicity study; details: in vivo, time 4 weeks
Outline: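 Mice of both sexes were dosed orally once daily for 4 weeks at 40, 100, 250 and 625 mg/kg. Toxicity was assessed and the NOAEL determined.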

[9] = Ratio of drug level in liver to plasma of mouse at 10 mg/kg, po measured after 2 hrs post dose; type: ADME, organism-based
Outline: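 C57BL/6 mice received a single oral dose of 10 mg/kg in 0.5% methylcellulose/1% Tween80. Animals were sacrificed 2 h post-dose. Compound was measured in brain, liver, adipose and plasma (nmol/g), and tissue/plasma ratios were calculated.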

[10] = Reduction in nonfasting blood glucose level in C57BL/6-Lep^ob (ob/ob) mouse at 20 mg/kg, po dosed once daily for 25 days and co-treated with 300 mg/kg. po QD for 25 days metformin relative to control; parameters: scale not given: the % may be the effect or the level left; details: time 25 day
[11] = Drug level in mouse adipose tissue at 10 mg/kg, po measured after 2 hrs post dose; type: ADME, organism-based; details: in vivo
Outline: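 C57BL/6 mice given a single oral 10 mg/kg dose in 0.5% methylcellulose plus 1% Tween80. Sacrifice at 2 h post-dose, with collection of brain, liver, adipose and plasma. Compound concentration expressed as nmol/g, along with tissue/plasma ratio.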

[12] = Volume of distribution at steady state in dog at 0.5 mg/kg, iv; type: ADME, organism-based, Canis lupus familiaris; details: in vivo, read-out: Vdss; outline: as §2
[13] = Reduction in HbA1c level in C57BL/6-Lep^ob (ob/ob) mouse at 20 mg/kg, po dosed once daily for 25 days relative to control; type: functional; parameters: scale not given: the % may be the effect or the level left; details: time 25 day
Outline: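 Eight-week-old male ob/ob mice were dosed orally once daily for 25 days with vehicle (sterile water, 0.5% methylcellulose, 1% Tween80), test compound 20 mg/kg, metformin 300 mg/kg, or the combination. Baseline postprandial glucose and HbA1c were checked from tail-vein blood. Changes in HbA1c and non-fasting blood glucose were expressed relative to the vehicle group.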

[14] = Clearance in mouse at 1 mg/kg, iv; type: ADME, organism-based; details: in vivo
[15] = Metabolic stability in mouse liver microsomes assessed as compound remaining after 30 mins; type: ADME, Microsome; details: read-out: Stabilty
[16] = tested on: Mus musculus; test: Improvement in lipid profile in C57BL/6-Lep^ob (ob/ob) mouse assessed as total cholesterol level at 20 mg/kg, po dosed once daily for 25 days (reference value: 286.6 +/- 6.3 mg/dl); type: functional; details: time 25 day
[17] = Volume of distribution at steady state in mouse at 1 mg/kg, iv; type: ADME, organism-based; details: in vivo, read-out: Vdss; outline: as §2
[18] = Oral bioavailability in rat at 5 mg/kg; type: ADME, organism-based; details: in vivo; outline: as §2
[19] = Cmax in dog at 4 mg/kg, po; type: ADME, organism-based, Canis lupus familiaris; parameters: route oral, dose 4 mg/kg; details: in vivo

C[C@@H]1CN(c2ccc(S(C)(=O)=O)cc2F)CCN1c1nccc(C(=O)NC2C3CC4CC2CC(O)(C4)C3)n1 (some centres undefined)
EC50 [1]: > 5 µM | IC50 [2]: 5.4 µM | inhibition [3]: Dose-dependent effect | Activity [4]: 83.4 mg/dL | Tmax [5]: 1.3 h | inhibition [6]: Dose-dependent effect | half-life [7]: 1.8 h | NOAEL at 672 h [8]: 625 mg/kg | Kp at 2 h [9]: 2.94 | Activity [10]: 33% | Drug uptake [11]: 6.64 nmol/g | Vd [12]: 2.4 L/kg | Activity [13]: 1.2% | clearance [14]: 7 mL/min/kg | remaining at 0.5 h [15]: 98% | Activity [16]: 230.6 mg/dL | Vd [17]: 1.1 L/kg | bioavailability [18]: 60% | Cmax [19]: 1120 ng/mL
